For three compounds, EC50, Drug uptake and Activity results are on record in ChEMBL document CHEMBL1629690, “Development of hexadecyloxypropyl tenofovir (CMX157) for treatment of infection caused by wild-type and nucleoside/nucleotide-resistant HIV” (Antimicrob Agents Chemother, 2010).

Series [1] has as its system Human immunodeficiency virus 1. Kind of series: Antiviral activity against HIV1 subtype A isolate 92RW009 infected in human PBMC after 48 to 72 hrs by MTS assay. The series is classed as functional, organism-based. The following applies: Human immunodeficiency virus 1, isolate 92RW009. In short, it runs like this: (§1)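 Fresh donor PBMCs, HIV- and HBV-seronegative, were stimulated with 4 μg/ml PHA for 48 to 72 h and kept on 20 U/ml rhIL-2. Cells pooled from at least two donors were seeded at 5 × 10^4 per well and infected at MOI ~0.1. Nine compound concentrations were run in triplicate wells for 7 days.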

Series [2] concerns Human immunodeficiency virus 1. Kind of series: Antiviral activity against HIV1 subtype A isolate 92UG037 infected in human PBMC after 48 to 72 hrs by MTS assay. In kind it is functional, organism-based. The note with it: Human immunodeficiency virus 1, isolate 92UG037. The essentials: as §1
A general note: Tetrazolium dyes change colour on reduction, which living cells bring about.

Series [3] concerns Human immunodeficiency virus 1. Kind of series: Antiviral activity against HIV1 subtype B isolate Ba-L infected in human PBMC after 48 to 72 hrs by MTS assay. The series is classed as functional, organism-based. The following applies: Human immunodeficiency virus 1, isolate Ba-L. The essentials: as §1
Series [4] deals with Human immunodeficiency virus 1. Kind of series: Antiviral activity against HIV1 subtype B isolate 92TH026 infected in human PBMC after 48 to 72 hrs by MTS assay. The series is classed as functional, organism-based. The following applies: Human immunodeficiency virus 1, isolate 92TH026. The essentials:
as §1

In series [5] the test system is Human immunodeficiency virus 1. As to the kind of experiment: Antiviral activity against HIV1 subtype D isolate 92UG001 infected in human PBMC after 48 to 72 hrs by MTS assay. In kind it is functional, organism-based. The note with it: Human immunodeficiency virus 1, isolate 92UG001. In short, it runs like this: as §1
In series [6] the test system is Human immunodeficiency virus 1. Kind of series: Antiviral activity against HIV1 subtype D isolate 92UG046 infected in human PBMC after 48 to 72 hrs by MTS assay. The note with it: Human immunodeficiency virus 1, isolate 92UG046. The series is classed as functional, organism-based. In short, it runs like this:
as §1

For series [7], the system named is Human immunodeficiency virus 1. Kind of series: Antiviral activity against HIV1 subtype E isolate CMU08 infected in human PBMC after 48 to 72 hrs by MTS assay. In kind it is functional, organism-based. The note with it: Human immunodeficiency virus 1, isolate CMU08. The essentials:
as §1

Series [8] relates to Human immunodeficiency virus 1. As to the kind of experiment: Antiviral activity against HIV1 subtype F isolate 93BR019 infected in human PBMC after 48 to 72 hrs by MTS assay. The series is classed as functional, organism-based. The following applies: Human immunodeficiency virus 1, isolate 93BR019. In short, it runs like this:
as §1

Series [9] deals with PBMC. As to the kind of experiment: Cellular uptake in PHA/IL-2-stimulated human PBMC at 0.01 uM assessed as TFV-diphosphate after 24 hrs by MS/MS analysis. In kind it is ADME, cell-based. In short, it runs like this:
(§2)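 PHA/IL-2-stimulated PBMCs at 2 × 10^6 cells/ml (5 × 10^7 per flask) were exposed for 24 h at 37°C. Cells were washed three times in cold 0.9% NaCl and counted by trypan blue. Aliquots of 1 × 10^7 cells were pelleted. TFV, TFV-MP and TFV-PP were separated by ion-pairing reverse-phase gradient LC and detected by positive electrospray. Results are given as pmol/10^6 cells.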

For series [10], the system named is PBMC. Kind of series: Cellular uptake in PHA/IL-2-stimulated human PBMC at 0.1 uM assessed as TFV-diphosphate after 24 hrs by MS/MS analysis. The series is classed as ADME, cell-based. In short, it runs like this:
as §2

A short description of series [11]: Cytotoxicity against human dendritic cells after 24 hrs by XTT assay. In kind it is cell-based. The essentials:
(§3)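 Six-concentration growth-inhibition test: 10 to 0.032 μM for the prodrug and TDF, up to 100 μM for TFV, with Triton X-100 run in parallel. Cell lines were split 1:2 the day before and seeded at 5 × 10^3 to 2 × 10^4 cells/well, with adherent lines left overnight. Dendritic cells were derived with GM-CSF/IL-4 for 7 days, then LPS 10 ng/ml for 2 days. Viability was read by XTT.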

In series [12] the test system is PBMC. Kind of series: Cytotoxicity against PHA/IL-2-stimulated human PBMC after 24 hrs by XTT assay. In kind it is cell-based. In short, it runs like this:
as §3

Series [13] is described as follows: Cytotoxicity against human HuH7 cells after 24 hrs by XTT assay. In kind it is cell-based. The following applies: huh-7, 24 h. The essentials:
as §3

For another series, the system named is HepG2. Kind of series: Cytotoxicity against human HepG2 cells after 24 hrs by XTT assay. The series is classed as cell-based. The following applies: hepg2, 24 h. The essentials: as §3
In series [14] the test system is Human immunodeficiency virus 1. As to the kind of experiment: Antiviral activity against HIV1 subtype G isolate RU132 infected in human PBMC after 48 to 72 hrs by MTS assay. The series is classed as functional, organism-based. The following applies: Human immunodeficiency virus 1, isolate RU132. The essentials: as §1
Series [15] concerns Human immunodeficiency virus 1. As to the kind of experiment: Antiviral activity against HIV1 subtype G isolate G3 infected in human PBMC after 48 to 72 hrs by MTS assay. The series is classed as functional, organism-based. The note with it: Human immunodeficiency virus 1, isolate G3. In short, it runs like this: as §1
In series [16] the test system is Human immunodeficiency virus 1. As to the kind of experiment: Antiviral activity against HIV1 group O isolate BCF03 infected in human PBMC after 48 to 72 hrs by MTS assay. The series is classed as functional, organism-based. The note with it: Human immunodeficiency virus 1, isolate BCF03. In short, it runs like this:
as §1

Series [17] deals with Human immunodeficiency virus 1. As to the kind of experiment: Antiviral activity against HIV1 subtype A isolate 92UG029 infected in human MDM […] by MTS assay. In kind it is functional, organism-based. The following applies: Human immunodeficiency virus 1, isolate 92UG029.
The test system of series [18] is Human immunodeficiency virus 1. Kind of series: Antiviral activity against HIV1 subtype A isolate 92UG037 infected in human MDM […] by MTS assay. The following applies: Human immunodeficiency virus 1, isolate 92UG037. In kind it is functional, organism-based.
In series [19] the test system is Human immunodeficiency virus 1. As to the kind of experiment: Antiviral activity against HIV1 subtype B isolate ADA infected in human MDM […] by MTS assay. In kind it is functional, organism-based. The note with it: Human immunodeficiency virus 1, isolate ADA.
Series [20] concerns Human immunodeficiency virus 1. Kind of series: Antiviral activity against HIV1 isolate JR-CSF infected in human PBMC after 48 to 72 hrs by MTS assay in presence of 30% human serum. In kind it is functional. The note with it: Human immunodeficiency virus 1, JRCSF ISOLATE. In short, it runs like this: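 This is the PHA/IL-2 PBMC assay run with JR-CSF preincubated with 8 × 10^6 pooled cells for 1 h at 37°C. Cells were then spinoculated at 200 × g for 1 h and held 2 h more. Infected cells (2.5 × 10^4) were added, without virus washout, to wells holding uninfected PBMCs and compound. Medium had 15% FBS, plus 0, 10, 15, 20 or 30% human serum.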

Series [21] deals with PBMC. As to the kind of experiment: Cellular uptake in human PBMC at 1 uM assessed as TFV-monophosphate level after 24 hrs by MS/MS analysis. The series is classed as ADME, cell-based. In short, it runs like this: (§4)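 Human PBMCs, unstimulated or PHA/IL-2-stimulated, at 2 × 10^6 cells/ml in RPMI 1640 with 15% FBS, exposed 24 h at 37°C to final 0.01, 0.1, 1.0 or 10 μM of the prodrug, or 1.0 or 10 μM tenofovir. After cold saline washes the cells were counted and 1 × 10^7-cell pellets made. TFV, TFV-MP and TFV-PP were measured by ion-pairing LC with positive-ion electrospray MS as pmol/10^6 cells.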

Series [22] has as its system PBMC. Kind of series: Cellular uptake in human PBMC at 1 uM assessed as TFV-diphosphate level after 24 hrs by MS/MS analysis. In kind it is ADME, cell-based. The essentials:
as §4

Series [23] deals with PBMC. As to the kind of experiment: Cellular uptake in human PBMC at 10 uM assessed as TFV-diphosphate after 24 hrs by MS/MS analysis. The series is classed as ADME, cell-based. The essentials:
as §4

The subject of series [24] is PBMC. As to the kind of experiment: Cellular uptake in human PBMC at 0.01 uM assessed as TFV-monophosphate after 24 hrs by MS/MS analysis. In kind it is ADME, cell-based. The following applies: BLD = below limit of detection. In short, it runs like this: as §4
The test system of series [25] is PBMC. As to the kind of experiment: Cellular uptake in human PBMC at 0.01 uM assessed as TFV-diphosphate after 24 hrs by MS/MS analysis. In kind it is ADME, cell-based. In short, it runs like this: as §4
The subject of series [26] is PBMC. As to the kind of experiment: Cellular uptake in PHA/IL-2-stimulated human PBMC at 10 uM after 24 hrs by MS/MS analysis. In kind it is ADME, cell-based. In short, it runs like this: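 PHA-stimulated (4 μg/ml PHA, 48 to 72 h; 20 U/ml rhIL-2) human PBMCs at 2 × 10^6 cells/ml in RPMI 1640 with 15% FBS, given tenofovir or prodrug (final 0.01 to 10 μM) for 24 h at 37°C. Cells washed three times in cold 0.9% NaCl, counted, and 1 × 10^7 cell aliquots pelleted. TFV, TFV-MP and TFV-PP were separated by ion-pairing reverse-phase LC and detected by positive-ion electrospray MS. Output is pmol per 10^6 cells.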

A word on the EC50: it is the midpoint of the concentration-response curve. On to `CCCCCCCCCCCCCCCCOCCCOP(=O)(O)CO[C@H](C)Cn1cnc2c(N)ncnc21` [TENOFOVIR EXALIDEX], for which the EC50 in series [1] is 3.3 nM; in series [2], 3.3 nM; in [3] it was 1.5 nM; in series [4], 1.5 nM; in series [5] it was 2.1 nM; in [6], 2.1 nM. The EC50 in [7] stood at 2.3 nM; in series [8], 2.7 nM; in series [14] it was 2.2 nM; in [15], 2.2 nM; in series [16] it was 5 nM; in series [17], 1.3 nM. The figures for the EC50 in series [18], in [19] and in series [20] were 1.3 nM, 3.1 nM and 16 nM, respectively. Further, the Drug uptake with PBMC [9] was 0.07 pmol/10^6 cells; in the series on PBMC [10], 0.25 pmol/10^6 cells; with PBMC [21], 0.05 pmol/10^6 cells; in the series on PBMC [22] it was 0.22 pmol/10^6 cells; in the series on PBMC [23], 1.1 pmol/10^6 cells; in the series with PBMC [24] it was “BLD”. Also, the Drug uptake with PBMC [25] turned out to be 0.07 pmol/10^6 cells. Further, the Activity result (in series [11]; in the series on PBMC [12]; in [13]; in the series with HepG2) was “Non-toxic” each time.

`C[C@H](Cn1cnc2c(N)ncnc21)OCP(=O)(O)O` [TENOFOVIR ANHYDROUS]: the Drug uptake with PBMC [26] is 0.09 pmol/10^6 cells; in the series on PBMC [21] (BLD = below limit of detection) it was “BLD”; in the series on PBMC [22], 0.05 pmol/10^6 cells; in the series with PBMC [23] it was 0.15 pmol/10^6 cells. Besides, the Activity entry (in series [11]; with PBMC [12]; in series [13]; with HepG2) was “Non-toxic” throughout.

For the compound `Cc1cn([C@H]2C[C@H](N=[N+]=[N-])[C@@H](CO)O2)c(=O)[nH]c1=O` [ZIDOVUDINE], the EC50 in series [1] stood at 14 nM; in [2], 14 nM; in series [4], 2 nM; in series [5], 6.3 nM; in [6] it was 6.3 nM; in series [7], 5.5 nM. The EC50 turned out to be 9.6 nM in series [8]; 4.7 nM in series [14]; 4.7 nM in series [15]; 1.2 nM in series [17]; 1.3 nM in [18]; 2.7 nM in series [19].
